Experimental data from ChEMBL document CHEMBL1157476, “A novel class of cycloalkano[b]pyridines as potent and orally active opioid receptor-like 1 antagonists with minimal binding affinity to the hERG K+ channel” (J Med Chem, 2008).
Calls of active or inactive are those of the source. The calls are words filed in the database; no cut-off is given here.

Tests used:
Canis familiaris [1] = experiment: Cardiovascular activity in anesthetized dog assessed as corrected QT interval at 1 mg/kg, iv dosed for 10 mins measured after 20 mins relative to baseline; assay type: functional, Canis lupus familiaris
In short: (§1)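 Isoflurane-anesthetized dogs (n = 1 or 3) given cumulative iv doses as saline solutions, each infused over 10 min; 2 and 7 mg/kg doses given 20 min after the prior administration. QTc measured at 0, 10 and 20 min after dosing, expressed as percent change from baseline for each dog. Peak plasma levels taken after each dose.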

Canis familiaris [2] = experiment: Cardiovascular activity in anesthetized dog assessed as corrected QT interval at 2 mg/kg, iv dosed for 10 mins measured after 20 mins relative to baseline; assay type: functional, Canis lupus familiaris; in short: as §1
Canis familiaris [3] = experiment: Cardiovascular activity in anesthetized dog assessed as corrected QT interval at 7 mg/kg, iv dosed for 10 mins measured after 20 mins relative to baseline; assay type: functional, Canis lupus familiaris; in short: as §1
[4] = biological target: Voltage-gated inwardly rectifying potassium channel KCNH2 (Homo sapiens, UniProt Q12809)
Nociceptin receptor [5] = biological target: T1, Nociceptin receptor (Homo sapiens, UniProt P41146); experiment: Displacement of [125I][Tyr14]nociceptin from human ORL1 expressed in CHO cells; assay type: cell-based
Nociceptin receptor [6] = biological target: T1, Nociceptin receptor; experiment: Antagonist activity at human ORL1 expressed in CHO cells assessed as effect on nociceptin-induced GTPgammaS binding; assay type: functional, cell-based
physchem [7] = conditions: buffer, pH 7.4
Mus musculus [8] = experiment: Inhibition of ORL1 agonist-induced hypolocomotion in mouse at 3 mg/kg, sc; assay type: functional, organism-based; set-up: dose 3 mg/kg
[9] = Plasma concentration in rat at 10 mg/kg, po after 1 hrs; assay type: ADME, organism-based; set-up: dose 10 mg/kg, route oral
In short: (§2)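 Oral dose 10 mg/kg; plasma and brain collected 1 h after administration and drug concentrations measured, n = 3 per group.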

[10] = biological target: Kappa-type opioid receptor (Homo sapiens, UniProt P41145); experiment: Displacement of [3H]U69593 from human cloned kappa opioid receptor expressed in CHO cells; assay type: cell-based
In short: (§3)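 Radioligand displacement from CHO cells stably expressing cloned human receptors: [3H]diprenorphin for mu, [3H]U-69593 for kappa, [3H][D-Ala2,D-Leu5]enkephalin for delta; IC50; three independent determinations, each in duplicate.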

Brain = experiment: Drug level in rat brain at 10 mg/kg, po after 1 hrs; assay type: ADME, organism-based; set-up: dose 10 mg/kg, route oral; conditions: in vivo; in short: as §2
Plasma = conditions: dog, in vivo, iv, 1 mg/kg, 20 min
Rattus norvegicus = experiment: AUC (0 to infinity) in Sprague-Dawley rat at 0.65 mg/kg, iv; assay type: ADME, organism-based, Plasma; set-up: time infinity, dose 0.65 mg/kg, route intravenous; conditions: in vivo
In short: (§4)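 Fasted Sprague-Dawley rats (n = 3) received a single intravenous dose. Plasma exposure was expressed as AUC from zero to infinity, in µM·h. The same study also yielded clearance, half-life and steady-state volume of distribution, with oral dosing run in parallel.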

[11] = Volume of distribution at steady state in Beagle dog at 1 mg/kg, iv; assay type: ADME, organism-based, Canis lupus familiaris; set-up: dose 1 mg/kg, route intravenous; conditions: in vivo, read-out: Vdss
In short: (§5)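 Fasted Beagle dogs (n = 3) given 1 mg/kg intravenously; plasma pharmacokinetic parameters derived from the IV arm.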

[12] = Bioavailability in Beagle dog at 3 mg/kg, po; conditions: in vivo
in vivo [13] = conditions: dog, plasma, iv, 1 mg/kg
[14] = biological target: Delta-type opioid receptor (Homo sapiens, UniProt P41143); experiment: Displacement of [3H][D-Ala2,D-Leu5]enkephalin from human cloned delta opioid receptor expressed in CHO cells; assay type: cell-based; in short: as §3
Mus musculus [15] = experiment: Reversal of ORL agonist-induced locomotor activity in CD1 mouse at 10 mg/kg, po after 60 mins; assay type: functional
In short: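 Mice (n = 6) dosed orally at 10 mg/kg, then given an ORL1 agonist. Locomotor activity counted over 60 min against vehicle control and agonist-only groups. Result expressed as % reversal of the agonist-induced reduction in locomotion.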

[16] = Plasma clearance in Sprague-Dawley rat at 0.65 mg/kg, iv; assay type: ADME, organism-based; set-up: dose 0.65 mg/kg, route intravenous
In short: (§6)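 Fasted Sprague-Dawley rats (n = 3) given an intravenous solution in water at 3 or 0.65 mg/kg; plasma pharmacokinetic parameters from the IV arm.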

[17] = Metabolic stability in rat hepatocyte after 30 mins; assay type: ADME, cell-based; conditions: rat hepatocytes, read-out: Stability
In short: (§7)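 Compound incubated 30 min with rat hepatocytes or cryopreserved human hepatocytes; percent parent remaining reported; rat as mean of duplicates, human as mean of three experiments.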

[18] = Half life in Sprague-Dawley rat at 0.65 mg/kg, iv; assay type: ADME, organism-based; set-up: dose 0.65 mg/kg, route intravenous; conditions: in vivo; in short: as §6
in vivo [19] = conditions: dog, plasma, iv, 7 mg/kg
[20] = Metabolic stability in cryopreserved human hepatocyte after 30 mins; assay type: ADME, cell-based; conditions: cryopreserved human hepatocytes, read-out: Stability; in short: as §7
Mu-type opioid receptor = Mu-type opioid receptor (Homo sapiens, UniProt P35372); experiment: Displacement of [3H]diprenorphin from human cloned mu opioid receptor expressed in CHO cells; assay type: cell-based; in short: as §3
[21] = Plasma clearance in Beagle dog at 1 mg/kg, iv; assay type: ADME, organism-based, Canis lupus familiaris; set-up: dose 1 mg/kg, route intravenous; in short: as §5
[22] = Bioavailability in Sprague-Dawley rat at 3 mg/kg, iv; assay type: ADME, organism-based; conditions: in vivo, po, in the assay text read “po” for “iv”
In short: (§8)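 Fasted Sprague-Dawley rats (n = 3) dosed orally as a solution in water (10 or 3 mg/kg), with matching intravenous arms at 3 or 0.65 mg/kg; F from oral versus IV exposure.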

[23] = Volume of distribution at steady state in Sprague-Dawley rat at 0.65 mg/kg, iv; assay type: ADME, organism-based; set-up: dose 0.65 mg/kg, route intravenous; conditions: in vivo, read-out: Vdss; in short: as §6
physchem [24] = experiment: physchem
in vivo [25] = conditions: dog, plasma, iv, 2 mg/kg
[26] = Half life in Beagle dog at 1 mg/kg, iv; assay type: ADME, organism-based, Canis lupus familiaris; set-up: dose 1 mg/kg, route intravenous; conditions: in vivo; in short: as §5
[27] = AUC (0 to infinity) in Beagle dog at 1 mg/kg, iv; assay type: ADME, organism-based, Canis lupus familiaris; set-up: time infinity, dose 1 mg/kg, route intravenous; conditions: plasma; in short: as §5
[28] = Plasma clearance in Sprague-Dawley rat at 3 mg/kg, iv; assay type: ADME, organism-based; set-up: dose 3 mg/kg, route intravenous; in short: as §6
[29] = Volume of distribution at steady state in Sprague-Dawley rat at 3 mg/kg, iv; assay type: ADME, organism-based; set-up: dose 3 mg/kg, route intravenous; conditions: in vivo, read-out: Vdss; in short: as §6
[30] = AUC (0 to infinity) in Sprague-Dawley rat at 3 mg/kg, iv; assay type: ADME, organism-based; set-up: time infinity, dose 3 mg/kg, route intravenous; conditions: plasma; in short: as §4
[31] = Bioavailability in Sprague-Dawley rat at 10 mg/kg, iv; assay type: ADME, organism-based; conditions: in vivo, po, in the assay text read “po” for “iv”; in short: as §8
[32] = Half life in Sprague-Dawley rat at 3 mg/kg, iv; assay type: ADME, organism-based; set-up: dose 3 mg/kg, route intravenous; conditions: in vivo; in short: as §6

Sequence of Voltage-gated inwardly rectifying potassium channel KCNH2 (Q12809 whole entry): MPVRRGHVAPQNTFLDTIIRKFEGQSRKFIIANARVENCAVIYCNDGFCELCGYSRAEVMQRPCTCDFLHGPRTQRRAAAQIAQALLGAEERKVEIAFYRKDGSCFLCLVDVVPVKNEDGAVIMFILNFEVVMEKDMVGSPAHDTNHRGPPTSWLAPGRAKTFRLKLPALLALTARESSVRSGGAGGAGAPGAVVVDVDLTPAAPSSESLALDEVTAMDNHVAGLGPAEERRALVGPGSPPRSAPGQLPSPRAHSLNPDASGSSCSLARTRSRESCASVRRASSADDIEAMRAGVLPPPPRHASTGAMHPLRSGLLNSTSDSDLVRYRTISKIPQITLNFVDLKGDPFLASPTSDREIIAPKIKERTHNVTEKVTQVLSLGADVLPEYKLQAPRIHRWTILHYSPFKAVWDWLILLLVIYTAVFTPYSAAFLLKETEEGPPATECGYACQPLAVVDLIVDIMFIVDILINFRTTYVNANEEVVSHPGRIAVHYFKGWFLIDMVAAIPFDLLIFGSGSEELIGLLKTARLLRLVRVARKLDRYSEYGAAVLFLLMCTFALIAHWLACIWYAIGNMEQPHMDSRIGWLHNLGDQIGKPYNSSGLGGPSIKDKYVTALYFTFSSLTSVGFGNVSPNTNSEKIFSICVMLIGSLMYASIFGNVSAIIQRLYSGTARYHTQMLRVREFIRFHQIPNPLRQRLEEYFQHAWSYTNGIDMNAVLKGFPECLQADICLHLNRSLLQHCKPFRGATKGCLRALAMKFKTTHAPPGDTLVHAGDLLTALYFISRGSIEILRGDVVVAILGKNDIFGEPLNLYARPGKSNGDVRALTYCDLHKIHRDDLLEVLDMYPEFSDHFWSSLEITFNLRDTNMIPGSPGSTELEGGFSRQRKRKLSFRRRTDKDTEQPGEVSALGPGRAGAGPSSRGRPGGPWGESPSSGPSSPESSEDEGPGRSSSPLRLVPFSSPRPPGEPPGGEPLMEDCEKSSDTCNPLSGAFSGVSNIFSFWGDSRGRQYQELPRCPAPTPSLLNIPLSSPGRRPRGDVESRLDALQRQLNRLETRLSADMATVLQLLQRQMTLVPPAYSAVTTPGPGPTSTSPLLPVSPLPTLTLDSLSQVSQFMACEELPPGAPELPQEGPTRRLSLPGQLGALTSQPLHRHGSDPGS
T1 sequence (P41146 whole entry): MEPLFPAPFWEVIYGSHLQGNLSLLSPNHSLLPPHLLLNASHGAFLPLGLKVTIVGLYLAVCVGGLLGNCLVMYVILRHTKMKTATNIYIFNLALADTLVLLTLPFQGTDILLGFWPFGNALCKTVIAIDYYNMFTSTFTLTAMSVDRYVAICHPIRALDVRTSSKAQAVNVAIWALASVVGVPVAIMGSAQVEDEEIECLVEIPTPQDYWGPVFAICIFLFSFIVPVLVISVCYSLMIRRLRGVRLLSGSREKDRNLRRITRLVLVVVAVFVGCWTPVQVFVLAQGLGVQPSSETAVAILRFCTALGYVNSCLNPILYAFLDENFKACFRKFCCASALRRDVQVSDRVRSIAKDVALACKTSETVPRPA
Sequence of Delta-type opioid receptor (P41143 whole entry): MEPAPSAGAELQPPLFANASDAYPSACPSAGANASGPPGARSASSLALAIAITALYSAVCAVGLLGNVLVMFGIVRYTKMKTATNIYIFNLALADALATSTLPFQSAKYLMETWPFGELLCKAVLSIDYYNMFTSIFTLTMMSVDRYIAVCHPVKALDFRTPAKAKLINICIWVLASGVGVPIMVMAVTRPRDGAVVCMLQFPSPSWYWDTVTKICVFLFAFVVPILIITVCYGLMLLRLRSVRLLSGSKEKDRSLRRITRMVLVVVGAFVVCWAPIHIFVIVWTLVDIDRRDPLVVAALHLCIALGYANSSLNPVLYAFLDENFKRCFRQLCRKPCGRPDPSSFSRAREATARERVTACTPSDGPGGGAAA
Sequence of Mu-type opioid receptor (P35372 whole entry): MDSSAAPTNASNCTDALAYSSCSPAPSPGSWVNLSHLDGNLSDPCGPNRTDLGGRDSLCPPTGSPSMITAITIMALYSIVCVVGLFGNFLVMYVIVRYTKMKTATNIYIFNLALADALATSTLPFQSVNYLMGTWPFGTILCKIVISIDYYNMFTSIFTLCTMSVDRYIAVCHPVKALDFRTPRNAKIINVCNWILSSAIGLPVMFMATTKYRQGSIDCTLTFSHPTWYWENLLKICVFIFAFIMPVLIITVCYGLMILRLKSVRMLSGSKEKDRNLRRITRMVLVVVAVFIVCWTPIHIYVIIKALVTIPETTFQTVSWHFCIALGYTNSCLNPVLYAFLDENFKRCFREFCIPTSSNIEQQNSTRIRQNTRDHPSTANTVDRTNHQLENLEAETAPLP
Sequence of Kappa-type opioid receptor (P41145 whole entry): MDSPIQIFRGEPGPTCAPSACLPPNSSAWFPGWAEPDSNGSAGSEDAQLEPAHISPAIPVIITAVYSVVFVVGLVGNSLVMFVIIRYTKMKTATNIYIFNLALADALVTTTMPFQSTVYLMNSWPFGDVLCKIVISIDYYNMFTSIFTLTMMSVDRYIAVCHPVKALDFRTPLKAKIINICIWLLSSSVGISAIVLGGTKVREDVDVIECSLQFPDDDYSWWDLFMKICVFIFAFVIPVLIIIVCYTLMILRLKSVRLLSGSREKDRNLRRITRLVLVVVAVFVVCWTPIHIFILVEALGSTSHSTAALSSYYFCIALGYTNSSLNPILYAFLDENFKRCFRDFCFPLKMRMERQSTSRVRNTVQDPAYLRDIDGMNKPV

In the case of `Cc1ccccc1[C@@H]1CCN(C[C@@H]2CCc3cccnc3[C@@H](O)C2)C[C@H]1CO`, the Activity (Canis familiaris [1]) is reported as -0.1%, the Activity (Canis familiaris [2]) is reported as 0.1% and the Activity (Canis familiaris [3]) is reported as 11.3%.

Compound `O[C@H]1C[C@H](CN2CCC(c3ccccc3)CC2)CCc2cccnc21` has an IC50 [4] of 11 µM and a Ki (Nociceptin receptor [5]) of 0.03 µM.

`Cc1ccccc1[C@H]1CCN(C[C@@H]2Cc3cccnc3[C@@H](O)C2)C[C@@H]1O` gave an IC50 [4] greater than 50 µM and a Ki (Nociceptin receptor [5]) of 0.051 µM.

For `O[C@H]1C[C@H](CN2CCC(c3c(Cl)cccc3Cl)CC2)CCc2cccnc21`, the IC50 (Nociceptin receptor [6]) was 0.0016 µM, the IC50 [4] was 0.94 µM and the Ki (Nociceptin receptor [5]) was 0.00047 µM. For the same compound, the logD (physchem [7]) was greater than 4.

In the case of `Cc1ccccc1C1CCN(C[C@@H]2CCc3c(C)cccc3[C@@H](O)C2)CC1` (relative stereo), the Activity (Mus musculus [8]) is reported as “inactive”.

For `Cc1ccccc1[C@@H]1CCN(C[C@@H]2CCc3cccnc3[C@@H](O)C2)C[C@H]1C`, the IC50 (Nociceptin receptor [6]) was 0.0057 µM, the Ki (Nociceptin receptor [5]) was 0.0035 µM and the logD (physchem [7]) was 3.

`O[C@H]1C[C@H](CN2CC[C@H](c3ccc(F)cc3Cl)[C@@H](O)C2)Cc2cccnc21` showed a concentration at 1 h [9] of 0.03 µM, an IC50 [10] greater than 10 µM and an Activity (Canis familiaris [1]) of 1.1%. The Drug uptake (Brain) was 0.172 nmol/g, the PPB (Plasma) was 57% and the AUC (Rattus norvegicus) was 590 nM·h. For the same compound, the Vd [11] was 10.6 L/kg, the bioavailability [12] was 39% and the concentration at 20 min (in vivo [13]) was 3.48 µM. It also gave an IC50 [14] greater than 10 µM, an Activity (Mus musculus [15]) of 89% and a clearance [16] of 2.82 L/h/kg. It also gave a remaining at 0.5 h [17] of 30%, a half-life [18] of 1.2 h and a concentration at 20 min (in vivo [19]) of 29.8 µM. It also gave a remaining at 0.5 h [20] of 93%, an Activity (Canis familiaris [2]) of 0.9% and an IC50 (Mu-type opioid receptor) greater than 10 µM. The clearance [21] was 1.14 L/h/kg, the bioavailability [22] was 13% and the Vd [23] was 3.9 L/kg. It also gave a logD (physchem [7]) of 2.3, a pKa (physchem [24]) of 7.4 and a concentration at 20 min (in vivo [25]) of 8.3 µM. It also gave a half-life [26] of 13.5 h, an Activity (Canis familiaris [3]) of 2% and an AUC(0-inf) [27] of 2000 nM·h.

Compound `Cc1ccccc1C1CCN(C[C@@H]2CCc3cccnc3C3(C2)OCCO3)CC1` has a Ki (Nociceptin receptor [5]) of 0.025 µM and a logD (physchem [7]) of 3.1.

`Cc1ccccc1C1CCN(C[C@@H]2CCc3cccnc3C(=O)C2)CC1` showed a Ki (Nociceptin receptor [5]) of 0.049 µM and a logD (physchem [7]) of 1.3.

`Cc1ccccc1C1CCN(C[C@@H]2CCc3cccnc3C(C)(O)C2)CC1` (stereo in doubt; form 1) showed a Ki (Nociceptin receptor [5]) of 0.024 µM.

`Cc1cc(F)ccc1[C@H]1CCN(C[C@@H]2Cc3cccnc3[C@@H](O)C2)C[C@@H]1O` gave a Ki (Nociceptin receptor [5]) of 0.021 µM and a logD (physchem [7]) of 1.9.

`Cc1ccccc1C1CCN(C[C@@H]2CCc3cccnc3C(C)(O)C2)CC1` (stereo in doubt; form 2) showed a Ki (Nociceptin receptor [5]) of 0.017 µM and a logD (physchem [7]) of 2.9.

Compound `O[C@H]1C[C@H](CN2CC[C@H](c3ccc(F)cc3Cl)[C@@H](O)C2)CCc2cccnc21` has an IC50 (Nociceptin receptor [6]) of 0.005 µM and a Ki (Nociceptin receptor [5]) of 0.0044 µM.

Work on `O[C@H]1C[C@H](CN2CCC(c3ccccc3Cl)CC2)CCc2cccnc21` yielded an IC50 (Nociceptin receptor [6]) of 0.027 µM, an IC50 [4] of 1.5 µM and a Ki (Nociceptin receptor [5]) of 0.0011 µM.

`Cc1ccccc1C1CCN(C[C@@H]2Cc3cccnc3[C@@H](O)C2)CC1` showed an IC50 [4] greater than 50 µM, a Ki (Nociceptin receptor [5]) of 0.011 µM and a logD (physchem [7]) of 2.

For `Cc1ccccc1[C@@H]1CCN(C[C@@H]2CCc3cccnc3[C@@H](O)C2)C[C@H]1O`, the Activity (Canis familiaris [1]) was 0.2%, the clearance [28] was 5.46 L/h/kg and the Vd [29] was 6.3 L/kg. The PPB (Plasma) was 62%, the concentration at 20 min (in vivo [13]) was 2.26 µM and the AUC(0-inf) [30] was 1600 nM·h. The bioavailability [31] was 11%, the remaining at 0.5 h [17] was 6% and the concentration at 20 min (in vivo [19]) was 17.9 µM. For the same compound, the remaining at 0.5 h [20] was 62%, the Activity (Canis familiaris [2]) was 0.2% and the half-life [32] was 0.9 h. It also gave a logD (physchem [7]) of 2.2, a pKa (physchem [24]) of 7.8 and a concentration at 20 min (in vivo [25]) of 4.9 µM. For the same compound, the Activity (Canis familiaris [3]) was 2%.
